Source: ChEMBL document CHEMBL1165899, “Synthesis and antitumor evaluation of novel cyclic arylsulfonylureas: ADME-T and pharmacophore prediction” (2010)

What was measured:
Format in all cases: functional
[1] = test system: SK-MEL-5; test: Growth inhibition of human SK-MEL-5 cells at 10 uM after 48 hrs by sulforhodamine B assay relative to control; conditions: SK-MEL-5, 48 h, read-out: GI
[2] = test system: SK-MEL-28; test: Growth inhibition of human SK-MEL-28 cells at 10 uM after 48 hrs by sulforhodamine B assay relative to control; conditions: SK-MEL-28, 48 h, read-out: GI
[3] = test system: Malme-3M; test: Growth inhibition of human MALME-3M cells at 10 uM after 48 hrs by sulforhodamine B assay relative to control; conditions: read-out: GI
[4] = test system: LOX IMVI; test: Growth inhibition of human LOXIMVI cells at 10 uM after 48 hrs by sulforhodamine B assay relative to control; conditions: read-out: GI
[5] = test system: TK-10; test: Growth inhibition of human TK10 cells at 10 uM after 48 hrs by sulforhodamine B assay relative to control; conditions: TK-10, 48 h, read-out: GI
Method in brief: (§1)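 NCI 60-cell-line single-dose screen at 10 µM. Cells were plated at 5000–40,000 cells/well according to doubling time, in medium with 2 mM L-glutamine, and held 24 h at 37 °C, 5% CO₂, 100% humidity before drug. Time-zero plates were TCA-fixed. Exposure was 48 h, then TCA fixation and sulforhodamine B staining for 10 min, acetic acid washes, 10 mM trizma solubilization and A515. % inhibition = 100 − % activity, where 100% is the DMSO-solvent control.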

[6] = test system: CAKI-1; test: Growth inhibition of human Caki1 cells at 10 uM after 48 hrs by sulforhodamine B assay relative to control; conditions: CAKI-1, 48 h, read-out: GI
[7] = test system: ACHN; test: Growth inhibition of human ACHN cells at 10 uM after 48 hrs by sulforhodamine B assay relative to control; conditions: read-out: GI
[8] = test system: 786-0; test: Growth inhibition of human 786-0 cells at 10 uM after 48 hrs by sulforhodamine B assay relative to control; conditions: 786-0, 48 h, read-out: GI
[9] = Growth inhibition of human […] cells at 10 uM after 48 hrs by sulforhodamine B assay relative to control; conditions: read-out: GI
[10] = test system: MOLT-4; test: Growth inhibition of human MOLT4 cells at 10 uM after 48 hrs by sulforhodamine B assay relative to control; conditions: MOLT-4, 48 h, read-out: GI
[11] = test system: HL-60(TB); test: Growth inhibition of human HL-60(TB) cells at 10 uM after 48 hrs by sulforhodamine B assay relative to control; conditions: HL-60, 48 h, read-out: GI
Method in brief: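 Part of a 60-cell-line panel screen at a single concentration. Cells were plated at 5000–40,000 cells/well according to doubling time and pre-incubated 24 h at 37 °C, 5% CO₂, with time-zero plates fixed. Drug exposure ran 48 h. Plates were stained with SRB, rinsed with 1% acetic acid, dye dissolved in 10 mM trizma base, read at 515 nm. % inhibition = 100 − % activity versus DMSO-only wells; 100–200% denotes lethality.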

[12] = test system: DU-145; test: Growth inhibition of human DU145 cells at 10 uM after 48 hrs by sulforhodamine B assay relative to control; conditions: DU-145, 48 h, read-out: GI
[13] = test system: OVCAR-8; test: Growth inhibition of human OVCAR8 cells at 10 uM after 48 hrs by sulforhodamine B assay relative to control; conditions: OVCAR-8, 48 h, read-out: GI
[14] = test system: OVCAR-4; test: Growth inhibition of human OVCAR4 cells at 10 uM after 48 hrs by sulforhodamine B assay relative to control; conditions: OVCAR-4, 48 h, read-out: GI
[15] = test system: IGROV-1; test: Growth inhibition of human IGROV1 cells at 10 uM after 48 hrs by sulforhodamine B assay relative to control; conditions: IGROV-1, 48 h, read-out: GI
[16] = test system: NCI/ADR-RES; test: Growth inhibition of human NCI/ADR-RES cells at 10 uM after 48 hrs by sulforhodamine B assay relative to control; conditions: read-out: GI
[17] = test system: MDA-MB-435; test: Growth inhibition of human MDA-MB-435 cells at 10 uM after 48 hrs by sulforhodamine B assay relative to control; conditions: MDA-MB-435, 48 h, read-out: GI
[18] = test system: BT-549; test: Growth inhibition of human BT549 cells at 10 uM after 48 hrs by sulforhodamine B assay relative to control; conditions: BT-549, 48 h, read-out: GI
[19] = test system: SW-620; test: Growth inhibition of human SW620 cells at 10 uM after 48 hrs by sulforhodamine B assay relative to control; conditions: SW-620, 48 h, read-out: GI; method in brief: as §1
[20] = test system: HT-29; test: Growth inhibition of human HT-29 cells at 10 uM after 48 hrs by sulforhodamine B assay relative to control; conditions: HT-29, 48 h, read-out: GI
[21] = test system: HCT-15; test: Growth inhibition of human HCT15 cells at 10 uM after 48 hrs by sulforhodamine B assay relative to control; conditions: HCT-15, 48 h, read-out: GI
[22] = test system: HCT-116; test: Growth inhibition of human HCT116 cells at 10 uM after 48 hrs by sulforhodamine B assay relative to control; conditions: HCT-116, 48 h, read-out: GI
[23] = test system: HCC 2998; test: Growth inhibition of human HCC2998 cells at 10 uM after 48 hrs by sulforhodamine B assay relative to control; conditions: HCC 2998, 48 h, read-out: GI
[24] = test system: COLO 205; test: Growth inhibition of human COLO205 cells at 10 uM after 48 hrs by sulforhodamine B assay relative to control; conditions: COLO 205, 48 h, read-out: GI
[25] = test system: NCI-H460; test: Growth inhibition of human NCI-H460 cells at 10 uM after 48 hrs by sulforhodamine B assay relative to control; conditions: NCI-H460, 48 h, read-out: GI
[26] = test system: NCI-H322M; test: Growth inhibition of human NCI-H322M cells at 10 uM after 48 hrs by sulforhodamine B assay relative to control; conditions: read-out: GI
[27] = test system: HOP-92; test: Growth inhibition of human HOP92 cells at 10 uM after 48 hrs by sulforhodamine B assay relative to control; conditions: HOP-92, 48 h, read-out: GI
[28] = test system: SF-268; test: Growth inhibition of human SF268 cells at 10 uM after 48 hrs by sulforhodamine B assay relative to control; conditions: SF-268, 48 h, read-out: GI
[29] = test system: SF-295; test: Growth inhibition of human SF295 cells at 10 uM after 48 hrs by sulforhodamine B assay relative to control; conditions: SF-295, 48 h, read-out: GI
[30] = test system: SF-539; test: Growth inhibition of human SF539 cells at 10 uM after 48 hrs by sulforhodamine B assay relative to control; conditions: SF-539, 48 h, read-out: GI
[31] = test system: SNB-75; test: Growth inhibition of human SNB75 cells at 10 uM after 48 hrs by sulforhodamine B assay relative to control; conditions: SNB-75, 48 h, read-out: GI
[32] = test system: U-251; test: Growth inhibition of human U251 cells at 10 uM after 48 hrs by sulforhodamine B assay relative to control; conditions: U-251, 48 h, read-out: GI; method in brief: as §1

Structure (SMILES): CN(C)c1ccc(/C=C2\NC(=O)N(S(=O)(=O)c3ccc(Cl)cc3)C2=O)cc1
- inhibition of growth at 10 µM [1]: -3.11%
- inhibition of growth at 10 µM [2]: -4.69%
- inhibition of growth at 10 µM [3]: -49.7%
- inhibition of growth at 10 µM [4]: 6.44%
- inhibition of growth at 10 µM [5]: -33.4%
- inhibition of growth at 10 µM [6]: -5.71%
- inhibition of growth at 10 µM [7]: -5.38%
- inhibition of growth at 10 µM [8]: -0.44%
- inhibition of growth at 10 µM [9]: -6.72%
- inhibition of growth at 10 µM [10]: 11.5%
- inhibition of growth at 10 µM [11]: 4.85%
- inhibition of growth at 10 µM [12]: -4.25%
- inhibition of growth at 10 µM [13]: -8.63%
- inhibition of growth at 10 µM [14]: 7.93%
- inhibition of growth at 10 µM [15]: 97.9%
- inhibition of growth at 10 µM [16]: -6.33%
- inhibition of growth at 10 µM [17]: -4.89%
- inhibition of growth at 10 µM [18]: 4.63%
- inhibition of growth at 10 µM [19]: -1.96%
- inhibition of growth at 10 µM [20]: -2.64%
- inhibition of growth at 10 µM [21]: 1.55%
- inhibition of growth at 10 µM [22]: -3.55%
- inhibition of growth at 10 µM [23]: -54%
- inhibition of growth at 10 µM [24]: -14.7%
- inhibition of growth at 10 µM [25]: -15.8%
- inhibition of growth at 10 µM [26]: -16.5%
- inhibition of growth at 10 µM [27]: 11.2%
- inhibition of growth at 10 µM [28]: -21.6%
- inhibition of growth at 10 µM [29]: -8.92%
- inhibition of growth at 10 µM [30]: -0.9%
- inhibition of growth at 10 µM [31]: -5.55%
- inhibition of growth at 10 µM [32]: -0.69%
